Measured values collected from several papers.
Target: Dual specificity tyrosine-phosphorylation-regulated kinase 4 (DYRK4, Homo sapiens, UniProt Q9NR20)
Residues used in one study (Q9NR20 1-520): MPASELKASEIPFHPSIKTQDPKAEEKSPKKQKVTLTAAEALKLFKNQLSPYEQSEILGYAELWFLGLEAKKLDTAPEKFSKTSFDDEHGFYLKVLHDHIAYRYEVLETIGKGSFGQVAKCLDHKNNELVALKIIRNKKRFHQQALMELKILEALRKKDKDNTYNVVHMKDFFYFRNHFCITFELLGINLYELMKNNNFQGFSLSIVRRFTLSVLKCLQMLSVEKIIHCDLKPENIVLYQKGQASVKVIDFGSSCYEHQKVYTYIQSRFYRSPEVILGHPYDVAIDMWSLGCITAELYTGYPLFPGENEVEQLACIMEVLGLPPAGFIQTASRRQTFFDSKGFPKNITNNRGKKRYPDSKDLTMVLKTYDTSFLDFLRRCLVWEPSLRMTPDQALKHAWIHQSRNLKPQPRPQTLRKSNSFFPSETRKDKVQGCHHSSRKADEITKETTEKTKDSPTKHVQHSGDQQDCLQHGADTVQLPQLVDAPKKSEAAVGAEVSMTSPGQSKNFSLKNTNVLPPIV

The remaining activity of `O=C(Nc1cnn(-c2csc(C(=O)NC3COC3)c2)c1)Nc1ccccc1Cl` is reported as 94.6% (enzyme activity; inhibitor; 5 µM).
With `COc1cc(-c2cc(-c3ccc(N4CCNCC4)cc3)cnc2C)cc(OC)c1OC` the inhibition was 2% (enzyme activity; inhibitor; 0.1 µM).
`COc1cc2ncnc(Nc3ccc(Oc4ccccc4)cc3C)c2cc1OC` gave an inhibition of 0% (enzyme activity; inhibitor; 1 µM).
`O=C1Nc2ccc(Cl)cc2C1=Cc1cc(Cl)c(O)c(Cl)c1` has a remaining signal of 95.7% (cell-free assay; 0.5 µM).
With `Cn1cc(-c2cc(F)cc(N3CCn4c(cc5c4CCCC5)C3=O)c2CO)cc(Nc2ccc(N3CCN(C4COC4)CC3)cn2)c1=O` the inhibition was 5% (enzyme activity; inhibitor; 0.1 µM).
`CC(C)(O)[C@H]1CC[C@H](Nc2ccc3ncc(-c4cccc(C(F)(F)F)c4)n3n2)CC1` has a remaining activity of 97.3% (enzyme activity; inhibitor; 1 µM).
`Cn1cnc(Br)c1C1=CN(c2ncnc3[nH]cnc23)CCS1` has an inhibition of 14.9% (enzyme activity; inhibitor; radiometric; 50 nM).
For `CCCS(=O)(=O)Nc1ccc(F)c(C(=O)c2c[nH]c3ncc(-c4ccc(Cl)cc4)cc23)c1F`, the inhibition was < 10% (enzyme activity; inhibitor; 1 µM).
`Cn1cc(-c2cccc(N3CCc4c(sc5c4CC(C)(C)C5)C3=O)c2CO)cc(Nc2ccncn2)c1=O` gave an inhibition of 2% (enzyme activity; inhibitor; 1 µM).
`CC(C)(C)c1nc(-c2cccc(NS(=O)(=O)c3c(F)cccc3F)c2F)c(-c2ccnc(N)n2)s1` gave a remaining activity of 38% (enzyme activity; inhibitor; radiometric; 1 µM).
`O=C(Nc1cnn(-c2csc(C(=O)NC3COC3)c2)c1)Nc1c(F)cccc1Cl` has a remaining activity of 96.2% (enzyme activity; inhibitor; 5 µM).
`CC(C)(C)c1nc2c(s1)c1nc(N)ncc1c1ccc(NS(=O)(=O)c3c(F)cccc3F)c(F)c12` gave a remaining activity of 92% (enzyme activity; inhibitor; radiometric; 1 µM).
`COc1cc2ncnc(Nc3ccc(Oc4ccccc4)c(C)c3C)c2cc1OC` gave an inhibition of -1% (enzyme activity; inhibitor; 1 µM).
With `O=C1NC(=O)c2cc(Nc3ccc(F)cc3)c(Nc3ccc(F)cc3)cc21` the remaining signal was 98.6% (cell-free assay; 0.5 µM).
